Laboratory results: paper PMC6771164 (Hepatology Communications, 2019)

Assays:
[1] = test system: woodchuck hepatitis virus (WHV); test: Efficacy study in WHV-positive woodchucks; assay type: in vivo
How it was run: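 Adult chronically WHV-infected woodchucks of both sexes (serum WHV DNA, WHsAg and WHeAg positive; anti-WHs and anti-WHe negative) stratified into four groups, n = 5. Daily oral nucleoside analogue (0.1 mg/kg/day) or PBS vehicle in diet for 4 weeks. Then 12 weeks adding weekly oral TLR7 agonist (5.0–30.0 mg/kg/week) or carboxymethyl cellulose/tween-80 vehicle. Then 4 weeks daily drug only, followed to week 36. Serum WHsAg and anti-WHs by enzyme immunoassay. WHeAg and anti-WHe by cross-reactive ELISA OD.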

serum IP-10, IL-6, TNF-α = test: Mouse PD study: serum cytokines after single oral dose; assay type: in vivo, C57BL/6 mice; conditions: serum at 3 hours
How it was run: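 Female C57BL/6 mice, 7-8 weeks old, given a single oral dose of test compound at 0.3, 3, 30 or 300 mg/kg. Bled at 3 hours. Serum IP-10, IL-6 and TNF-α quantified as pg/mL, reported as mean ± SD.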

[2] = mice; cited from earlier work
[3] = cited from earlier work
[4] = cited from earlier work; remark: listed apart in the source
OAS1 transcript in blood = conditions: woodchuck model; cited from earlier work

Structure (SMILES)	woodchucks with recrudescence of WHV replication after drug withdrawal ([1]; Group 1)	animals with undetectable serum WHeAg during the study ([1]; Group 1, n = 5)	animals with undetectable serum WHsAg during the study ([1]; Group 1, n = 5)	elicitation of anti-WHs antibodies ([1]; monotherapy (Groups 1 and 2))	serum IL-6 level relative to APR002 (serum IP-10, IL-6, TNF-α; high oral doses) [fold]	serum TNF-α level relative to APR002 (serum IP-10, IL-6, TNF-α; high oral doses) [fold]	slope of serum IP-10 dose response (serum IP-10, IL-6, TNF-α; single oral dose 0.3-300 mg/kg)	volume of distribution [2]	clearance in mouse liver microsomes [3]	clearance in human liver microsomes [4]	fold change in blood OAS1 (OAS1 transcript in blood) [fold]
C=C1[C@H](CO)[C@@H](O)C[C@@H]1n1cnc2c(=O)[nH]c(N)nc21 [ETV, entecavir]	all five	five	four	did not occur in any animal	–	–	–	–	–	–	–
CCCCOc1nc(N)c2c(n1)N(Cc1cccc(CN3CCCC3)c1)CC(=O)N2 [GS-9620]	–	–	–	–	> 6	> 4	2.8	high volume of distribution	fast clearance	fast clearance	5
